Our source for the inhibition, AUC and Activity values is ChEMBL document CHEMBL4308830, “Design, Synthesis, and Characterization of 4-Undecylpiperidine-2-carboxamides as Positive Allosteric Modulators of the Serotonin (5-HT) 5-HT2C Receptor” (J Med Chem, 2018).

Molecules are shown by their SMILES. Active and inactive are the calls of the source. The rule behind the calls is not given here.

For data set [1], the target named is 5-hydroxytryptamine receptor 1E (Homo sapiens) (UniProt P28566). The data set can be described thus: Displacement of [3H]-5-HT from recombinant human 5-HT1ER expressed in HEK cell membranes at 10 uM after 90 mins by scintillation counting method relative to control.
The target of data set [2] is 5-hydroxytryptamine receptor 3A (Homo sapiens) (UniProt P46098). The data set can be described thus: Displacement of [3H]-LY278584 from recombinant human 5-HT3R expressed in HEK cell membranes at 10 uM after 90 mins by scintillation counting method relative to control.
In data set [3] the target is 5-hydroxytryptamine receptor 5A (Homo sapiens) (UniProt P47898). The data set can be described thus: Displacement of [3H]-LSD from recombinant human 5-HT5AR expressed in Flp-IN CHO cell membranes at 10 uM after 90 mins by scintillation counting method relative to control.
In data set [4] the target is 5-hydroxytryptamine receptor 7 (Homo sapiens) (UniProt P34969). As to the kind of experiment: Displacement of [3H]-LSD from recombinant human 5-HT7R expressed in HEK cell membranes at 10 uM after 90 mins by scintillation counting method relative to control.
In data set [5] the target is Sodium-dependent dopamine transporter (Homo sapiens) (UniProt Q01959). As to the kind of experiment: Displacement of [3H]-WIN35428 from recombinant human DAT expressed in HEK cell membranes at 10 uM after 90 mins by scintillation counting method relative to control. The procedure, abridged:
(§1)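 Single-concentration screen at 10 μM test compound, each target labelled with the radioligand given in the line. The read-out is mean % inhibition of specific radioligand binding (n = 4). Targets above 50% inhibition went on to full competition isotherms, and Ki came from best-fit IC50 by the Cheng–Prusoff equation.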

In data set [6] the target is Alpha-2A adrenergic receptor (Homo sapiens) (UniProt P08913). As to the kind of experiment: Displacement of [3H]-rauwolscine from recombinant human alpha-2A adrenergic receptor expressed in MDCK cell membranes at 10 uM after 90 mins by scintillation counting method relative to control. The method in brief:
as §1

The nature of data set [7]: AUC (0 to infinity) in Sprague-Dawley rat at 5 mg/kg, iv administered as single dose. Format: ADME, organism-based. Details: dose 5 mg/kg, time infinity, route intravenous. The settings on record: in vivo.
Another data set relates to Rattus norvegicus. As to the kind of experiment: Suppression of spontaneous locomotor activity in Sprague-Dawley rat assessed as reduction in total ambulation at 5 mg/kg, ip administered as single dose measured for 30 mins. In kind it is functional, organism-based. The method in brief: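 Male Sprague–Dawley rats naive to activity monitors (n = 7–8/group) received saline (1 mL/kg ip) or compound (0.5, 1 or 5 mg/kg ip) immediately before testing. Ambulations and vertical counts were taken in 5 min bins for 90 min and totalled over the first 30 min. Analysis: one-way ANOVA with Dunnett's comparisons to vehicle.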

5-hydroxytryptamine receptor 5A (Homo sapiens), sequence (P47898 whole entry): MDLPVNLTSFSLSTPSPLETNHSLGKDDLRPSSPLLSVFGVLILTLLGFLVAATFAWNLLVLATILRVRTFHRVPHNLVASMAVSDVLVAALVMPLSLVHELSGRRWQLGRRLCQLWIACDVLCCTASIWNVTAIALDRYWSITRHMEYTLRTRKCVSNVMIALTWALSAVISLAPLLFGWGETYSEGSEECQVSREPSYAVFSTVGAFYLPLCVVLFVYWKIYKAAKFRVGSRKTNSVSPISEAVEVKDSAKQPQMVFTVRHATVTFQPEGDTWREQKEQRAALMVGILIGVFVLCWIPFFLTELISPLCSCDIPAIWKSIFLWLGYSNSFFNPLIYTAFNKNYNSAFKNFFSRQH
5-hydroxytryptamine receptor 7 (Homo sapiens), sequence (P34969 whole entry): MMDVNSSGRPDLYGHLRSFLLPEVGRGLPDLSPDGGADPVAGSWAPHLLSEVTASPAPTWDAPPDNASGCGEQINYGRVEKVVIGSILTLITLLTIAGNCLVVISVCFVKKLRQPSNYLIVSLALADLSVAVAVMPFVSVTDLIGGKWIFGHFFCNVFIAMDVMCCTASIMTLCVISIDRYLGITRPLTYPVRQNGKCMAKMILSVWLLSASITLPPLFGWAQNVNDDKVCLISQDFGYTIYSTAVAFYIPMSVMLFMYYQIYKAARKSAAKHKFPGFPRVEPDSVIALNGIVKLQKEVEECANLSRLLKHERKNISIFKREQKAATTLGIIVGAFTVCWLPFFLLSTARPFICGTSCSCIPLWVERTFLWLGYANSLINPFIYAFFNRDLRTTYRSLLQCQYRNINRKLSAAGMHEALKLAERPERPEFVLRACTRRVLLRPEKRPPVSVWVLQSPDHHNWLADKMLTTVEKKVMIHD
5-hydroxytryptamine receptor 3A (Homo sapiens), sequence (P46098 whole entry): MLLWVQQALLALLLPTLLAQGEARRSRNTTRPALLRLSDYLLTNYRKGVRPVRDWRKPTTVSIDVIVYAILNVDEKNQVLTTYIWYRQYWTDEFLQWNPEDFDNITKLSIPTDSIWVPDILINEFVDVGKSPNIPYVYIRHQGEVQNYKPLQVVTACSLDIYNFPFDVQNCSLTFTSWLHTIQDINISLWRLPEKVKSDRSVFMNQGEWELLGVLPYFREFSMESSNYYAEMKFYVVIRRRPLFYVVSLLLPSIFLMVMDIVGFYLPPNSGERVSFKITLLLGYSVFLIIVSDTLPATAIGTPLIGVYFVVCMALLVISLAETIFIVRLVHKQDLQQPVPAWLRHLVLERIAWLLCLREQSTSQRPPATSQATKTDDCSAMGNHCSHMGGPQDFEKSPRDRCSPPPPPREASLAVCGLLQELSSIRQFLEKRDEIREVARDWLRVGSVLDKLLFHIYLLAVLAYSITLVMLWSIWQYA
5-hydroxytryptamine receptor 1E (Homo sapiens), sequence (P28566 whole entry): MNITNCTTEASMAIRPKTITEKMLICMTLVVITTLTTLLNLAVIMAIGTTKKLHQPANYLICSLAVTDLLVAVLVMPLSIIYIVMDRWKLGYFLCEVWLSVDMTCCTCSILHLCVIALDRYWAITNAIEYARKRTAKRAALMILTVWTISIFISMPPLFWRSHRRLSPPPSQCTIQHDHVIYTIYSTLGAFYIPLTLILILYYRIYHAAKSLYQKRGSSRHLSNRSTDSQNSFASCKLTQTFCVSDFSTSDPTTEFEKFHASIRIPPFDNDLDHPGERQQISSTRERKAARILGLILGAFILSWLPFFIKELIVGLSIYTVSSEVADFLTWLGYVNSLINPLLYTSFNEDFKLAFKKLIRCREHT
Sodium-dependent dopamine transporter (Homo sapiens), sequence (Q01959 whole entry): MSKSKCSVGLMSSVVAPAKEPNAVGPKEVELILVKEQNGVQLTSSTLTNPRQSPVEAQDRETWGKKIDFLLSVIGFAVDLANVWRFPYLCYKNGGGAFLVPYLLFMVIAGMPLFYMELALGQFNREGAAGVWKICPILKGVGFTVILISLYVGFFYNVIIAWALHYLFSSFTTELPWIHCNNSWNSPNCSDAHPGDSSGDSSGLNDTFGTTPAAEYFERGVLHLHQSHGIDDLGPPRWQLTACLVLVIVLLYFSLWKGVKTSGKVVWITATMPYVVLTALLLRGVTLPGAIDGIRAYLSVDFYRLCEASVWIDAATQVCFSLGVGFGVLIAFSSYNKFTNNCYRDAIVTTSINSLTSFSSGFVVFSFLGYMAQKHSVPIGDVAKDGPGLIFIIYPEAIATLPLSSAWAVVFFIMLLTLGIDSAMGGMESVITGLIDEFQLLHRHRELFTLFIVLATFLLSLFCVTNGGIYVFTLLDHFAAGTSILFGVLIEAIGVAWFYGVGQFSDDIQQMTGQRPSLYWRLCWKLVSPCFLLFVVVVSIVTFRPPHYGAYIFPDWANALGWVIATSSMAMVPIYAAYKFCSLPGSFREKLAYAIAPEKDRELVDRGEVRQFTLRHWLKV
Alpha-2A adrenergic receptor (Homo sapiens), sequence (P08913 whole entry): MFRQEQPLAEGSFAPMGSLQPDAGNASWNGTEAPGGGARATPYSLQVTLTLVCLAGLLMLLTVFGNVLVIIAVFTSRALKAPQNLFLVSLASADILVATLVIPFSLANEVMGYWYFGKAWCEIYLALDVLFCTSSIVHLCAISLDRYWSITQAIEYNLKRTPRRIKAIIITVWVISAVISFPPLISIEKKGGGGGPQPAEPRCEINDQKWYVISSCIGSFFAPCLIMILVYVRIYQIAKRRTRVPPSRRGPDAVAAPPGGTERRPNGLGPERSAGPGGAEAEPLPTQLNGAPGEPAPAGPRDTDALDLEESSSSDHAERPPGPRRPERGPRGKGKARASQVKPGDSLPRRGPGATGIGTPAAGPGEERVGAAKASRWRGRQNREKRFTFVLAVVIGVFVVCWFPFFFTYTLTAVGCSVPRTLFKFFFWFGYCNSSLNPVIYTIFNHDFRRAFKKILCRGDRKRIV

Consider `CCCCCCCCCCC[C@@H]1CCN[C@H](C(=O)NCC(O)CO)C1` (relative stereo), for which the inhibition in data set [1] stood at 0.7%; in data set [2], 27%; in data set [3], 17.2%; in data set [4], 26.8%; in data set [5], 66.3%; in data set [6] it was 85.1%. This compound also had an AUC in data set [7] of 939 ng·h/mL. Also, the result in the data set with Rattus norvegicus was Active.
